High-throughput results as filed in PubChem.
RBBP9 inh: human RBBP9 hydrolase inhibition; O75884; recombinant RBBP9, FP-Rh probe fluorescence polarization; inhibition, % at 7.94 µM; 220,000 tested, 0.2% active; AID 1515;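 active = inhibition above the campaign mean of all tested compounds plus 3 SD, cut at about 14% in these data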;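 also: plate controls were DMSO wells with RBBP9 for no effect and wells lacking RBBP9 protein for full effect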
Target sequence (O75884 whole entry, looked up): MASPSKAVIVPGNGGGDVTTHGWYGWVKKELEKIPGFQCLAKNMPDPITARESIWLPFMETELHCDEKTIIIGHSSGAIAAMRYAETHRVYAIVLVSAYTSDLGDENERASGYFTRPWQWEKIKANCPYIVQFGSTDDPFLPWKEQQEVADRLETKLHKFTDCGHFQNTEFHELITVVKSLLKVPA
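Measured by: FP readout at 525/598 nm; material: recombinant human RBBP9; also added: Serine-hydrolase probe FP-Rh, 375 nM pre-mixing; medium: Tris buffer pH 8.0, NaCl, Pluronic; replication: one well per compound; doses: one concentration, 7.94 µM nominal, 0.794% DMSO; timing: preincubation 30 min plus labeling 45 min at 25 °C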
PAFAH1B3 inh: inhibitors of human PAFAH1B3. Q15102. recombinant PAFAH1B3, FP-rhodamine probe, fluorescence polarization. inhibition, % at 3.39 µM. 340,000 tested, 0.28% active;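 active = inhibition above the screen-wide average of all tested compounds plus 3 SD, cut at about 25% in these data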;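 also: 0% = enzyme with DMSO only and 100% = wells lacking PAFAH1B3 protein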
Target sequence (Q15102 whole entry, looked up): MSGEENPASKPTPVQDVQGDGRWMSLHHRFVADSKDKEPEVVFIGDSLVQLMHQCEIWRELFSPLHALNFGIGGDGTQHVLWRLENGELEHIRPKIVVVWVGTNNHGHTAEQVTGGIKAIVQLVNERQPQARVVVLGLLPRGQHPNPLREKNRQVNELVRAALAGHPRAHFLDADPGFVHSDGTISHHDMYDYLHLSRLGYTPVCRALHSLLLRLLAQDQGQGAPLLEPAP
PAFAH2 inh: inhibitors of human PAFAH2; AID 492956; 340,000 tested, 0.99% active; recombinant PAFAH2, FP-rhodamine activity probe, fluorescence polarization; inhibition, % at 3.39 µM;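 active = inhibition above the mean over all tested compounds plus 3 SD, cut at about 30% in these data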;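 also: inhibitors block probe labeling of enzyme so polarization drops; 0% = enzyme with DMSO and 100% = wells lacking PAFAH2 protein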
PAFAH1B2 inh: blocks human PAF acetylhydrolase 1b catalytic subunit 2; recombinant PAFAH1B2, FP-rhodamine activity probe, fluorescence polarization; 340,000 tested, 1.2% active; inhibition, % at 3.39 µM; AID 492953; P68402;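 active = inhibition above the mean of all tested compounds plus 3 SD, cut at about 24% in these data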;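 also: 0% = enzyme with DMSO and 100% = wells lacking PAFAH1B2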
Target sequence (P68402 whole entry, looked up): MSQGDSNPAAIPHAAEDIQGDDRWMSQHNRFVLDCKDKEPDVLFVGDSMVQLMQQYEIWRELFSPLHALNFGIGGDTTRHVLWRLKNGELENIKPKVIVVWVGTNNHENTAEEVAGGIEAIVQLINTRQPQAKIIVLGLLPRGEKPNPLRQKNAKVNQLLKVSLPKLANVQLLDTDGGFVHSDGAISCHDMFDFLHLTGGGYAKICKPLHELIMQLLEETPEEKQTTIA
pPAFAH inh: inhibitors of human plasma PAF acetylhydrolase (pPAFAH); 330,000 tested, 1.5% active; Q13093; AID 463082; recombinant pPAFAH, FP-rhodamine probe fluorescence polarization; inhibition, % at 3.39 µM;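 active = inhibition above the mean inhibition across the screen plus 3 SD, cut at about 25% in these data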;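 also: inhibitors block binding of the rhodamine activity-based probe so polarization drops; 0% = enzyme with DMSO and 100% = wells lacking pPAFAH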
Numbers without * were called inactive. Hits are enriched below; roughly 2.7% of the tested compounds scored in any of these assays.

What do the screens show for `C=CCSc1n[nH]c2nc3c(c(=O)n12)C1(CCCC1)Cc1ccccc1-3`?
RBBP9 inh: -9; PAFAH1B3 inh: 0; PAFAH2 inh: 9; PAFAH1B2 inh: 44*; pPAFAH inh: 6

What do the screens show for `Cc1ccc(-c2cc(C(F)F)nc(NCc3cccnc3)n2)cc1`?
RBBP9 inh: -6; PAFAH1B3 inh: 1; PAFAH2 inh: -14; PAFAH1B2 inh: 2; pPAFAH inh: 26*

What do the screens show for `Cc1ccc(S(=O)(=O)N2CCN(C(=O)COC(=O)CNC(=O)c3ccc(Cl)cc3Cl)CC2)c(C)c1`?
PAFAH1B3 inh: -1; PAFAH2 inh: 6; PAFAH1B2 inh: 3

How did COC(=O)c1c(NC(=O)C2C3CCC(O3)C2C(=O)O)sc2c1CCCCCC2 (stereo unspecified) do in these assays?
RBBP9 inh: 4; PAFAH1B3 inh: 8; PAFAH2 inh: 7; PAFAH1B2 inh: 50*; pPAFAH inh: 6

How did CCCCC1=CC2=CC(=O)C(C)(OC(=O)c3ccco3)C(=O)C2=CO1 (stereo unspecified) do in these assays?
pPAFAH inh: 48*

Results for CCN(C(=O)CSc1nc2ccccc2o1)c1c(N)n(Cc2ccccc2)c(=O)[nH]c1=O ?
PAFAH1B3 inh: -1; PAFAH2 inh: -7; PAFAH1B2 inh: -1; pPAFAH inh: 29*

Results for O=C(O)c1cc(-c2cccc(Cl)c2)nc2nc(N3CCCCC3)sc12 ?
RBBP9 inh: 3; PAFAH1B3 inh: 27*; PAFAH2 inh: 12; PAFAH1B2 inh: 82*; pPAFAH inh: 0

What do the screens show for `COc1ccc(Oc2coc3cc(OC(=O)N4CCOCC4)ccc3c2=O)cc1`?
RBBP9 inh: -6; PAFAH1B3 inh: -4; PAFAH2 inh: 9; PAFAH1B2 inh: -4; pPAFAH inh: 34*

How did CC(C(=O)Nc1ccc(N(C)C)cc1)N1C(=O)c2ccccc2S1(=O)=O (stereo unspecified) do in these assays?
PAFAH1B3 inh: 11; PAFAH2 inh: 4; PAFAH1B2 inh: 2; pPAFAH inh: 5

What do the screens show for `O=C(Nc1ccccc1C(=O)NCc1ccco1)c1ccccc1`?
RBBP9 inh: -12; PAFAH1B3 inh: 10; PAFAH2 inh: 4; PAFAH1B2 inh: 7; pPAFAH inh: 0

What do the screens show for `CCOc1cc(/C=C2\SC(=NC)N(C)C2=O)cc(Cl)c1OC(C)=O`?
PAFAH1B3 inh: 4; PAFAH2 inh: -5; PAFAH1B2 inh: 2; pPAFAH inh: -1

How did CCc1ccc(C(=O)OCC(=O)NC2CCCC2)cc1 do in these assays?
PAFAH1B3 inh: 6; PAFAH2 inh: 82*; PAFAH1B2 inh: 0; pPAFAH inh: 30*

Results for CN1C(=O)Cc2cc(S(=O)(=O)NCc3c(F)cccc3Cl)ccc21 ?
PAFAH1B3 inh: 1; PAFAH2 inh: 8; PAFAH1B2 inh: 7; pPAFAH inh: 1

What do the screens show for `O=C(CCSc1ccc(Cl)cc1)NN=C1CCCCCC1`?
RBBP9 inh: -5; PAFAH1B3 inh: 3; PAFAH2 inh: 1; PAFAH1B2 inh: 25*; pPAFAH inh: 3

How did O=[N+]([O-])c1cc(Cl)cc2c1nc(NCCO)c1ccccc12 do in these assays?
RBBP9 inh: -5; PAFAH1B3 inh: 3; PAFAH2 inh: 8; PAFAH1B2 inh: 2; pPAFAH inh: 6

How did CCC1=NN2C(=N)/C(=C\c3cccn3-c3ccc(Cl)cc3)C(=O)N=C2S1 do in these assays?
RBBP9 inh: -11; PAFAH1B3 inh: 1; PAFAH2 inh: 5; PAFAH1B2 inh: 42*; pPAFAH inh: 3

How did CC(C(=O)N1CCc2ccccc2C1)N(c1ccccc1)S(C)(=O)=O (stereo unspecified) do in these assays?
PAFAH1B3 inh: 9; PAFAH2 inh: -6; PAFAH1B2 inh: 2; pPAFAH inh: 0

How did Cc1ccc(S(=O)(=O)c2ccc(Cl)cc2)cc1S(=O)(=O)N1CCN(C)CC1 do in these assays?
RBBP9 inh: 4; PAFAH1B3 inh: 4; PAFAH2 inh: -1; PAFAH1B2 inh: 26*; pPAFAH inh: 6

What do the screens show for `CCC(CNc1cc(OC)cc2cccnc12)NC1CCCCC1` (stereo unspecified)?
RBBP9 inh: 8; PAFAH1B3 inh: 13; PAFAH2 inh: -1; PAFAH1B2 inh: 5; pPAFAH inh: 25*

How did CN1CCN(C2=C(Cl)C(=O)c3ccccc3C2=O)CC1 do in these assays?
PAFAH1B3 inh: 66*; PAFAH2 inh: 57*; PAFAH1B2 inh: 39*

How did Cc1oc(C)c2c(=O)ccc3c(c12)OC(N)=C(C#N)C3c1ccc(F)cc1 (stereo unspecified) do in these assays?
RBBP9 inh: -3; PAFAH1B3 inh: -3; PAFAH2 inh: 1; PAFAH1B2 inh: -2; pPAFAH inh: 32*

Results for O=C1C=CC(=C(c2ccc(O)cc2)c2ccc(O)cc2)C=C1 ?
PAFAH1B3 inh: 10; PAFAH2 inh: -1; PAFAH1B2 inh: 24*; pPAFAH inh: 5

What do the screens show for `CS(=O)(=O)Oc1ccc(/C=C2\C(=N)N3N=C(CC(=O)N4CCOCC4)SC3=NC2=O)cc1Cl`?
PAFAH1B3 inh: 4; PAFAH2 inh: 11; PAFAH1B2 inh: 8; pPAFAH inh: 0

How did O=C(Nc1cc([N+](=O)[O-])ccc1O)c1cccc(C(=O)Nc2cc([N+](=O)[O-])ccc2O)c1 do in these assays?
PAFAH1B3 inh: 34*; PAFAH2 inh: 33*; PAFAH1B2 inh: 15; pPAFAH inh: 15

Results for O=C(COc1ccccc1Cl)NCCNC(=O)c1cccnc1 ?
PAFAH1B3 inh: 4; PAFAH2 inh: -4; PAFAH1B2 inh: -4; pPAFAH inh: -10

How did O=C(N/N=C/c1cccs1)c1ccc2c(c1)OCO2 do in these assays?
RBBP9 inh: -12; PAFAH1B3 inh: 6; PAFAH2 inh: 1; PAFAH1B2 inh: 0; pPAFAH inh: -2

How did COc1cccc(CN(C)CC(=O)Nc2cccc(S(=O)(=O)N(C)c3ccccc3)c2)c1OC do in these assays?
PAFAH1B3 inh: 5; PAFAH2 inh: 7; PAFAH1B2 inh: 3

How did NC(=O)COC(=O)c1ccc(Oc2ccccc2)cc1 do in these assays?
RBBP9 inh: -9; PAFAH1B3 inh: 13; PAFAH2 inh: 6; PAFAH1B2 inh: 3; pPAFAH inh: 1

Results for Cc1cccc(/C=C2/Sc3ccc(C(=O)NCCCN4CCOCC4)cc3NC2=O)c1 ?
PAFAH1B3 inh: -5; PAFAH2 inh: -14; PAFAH1B2 inh: 8; pPAFAH inh: 26*

How did COc1cc(/C=C/C(=O)OCC(=O)Nc2ccccc2Cl)cc(OC)c1OC do in these assays?
RBBP9 inh: 3; PAFAH1B3 inh: 7; PAFAH2 inh: 10; PAFAH1B2 inh: 6; pPAFAH inh: -3

How did COc1ccccc1C(C)NC(=O)C1CCN(S(=O)(=O)c2cccs2)CC1 (stereo unspecified) do in these assays?
PAFAH1B3 inh: 8; PAFAH2 inh: 5; PAFAH1B2 inh: 5; pPAFAH inh: 8

Results for CC(=O)Nc1ccc(NC(=O)CN(C)CC(=O)Nc2ccccc2Br)cc1 ?
RBBP9 inh: -7; PAFAH1B3 inh: 7; PAFAH2 inh: -7; PAFAH1B2 inh: 4; pPAFAH inh: -8
